Reference: ChEMBL document CHEMBL4130549, “Synthesis and bioactivities study of new antibacterial peptide mimics: The dialkyl cationic amphiphiles” (Eur J Med Chem, 2018)
Calls of active or inactive are those of the source.

Assays:
[1] = test system: Escherichia coli; assay: Antibacterial activity against Escherichia coli ATCC 25922 after 16 to 20 hrs by broth microdilution method; type: functional
Outline: (§1)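 Broth microdilution per CLSI in cation-adjusted Mueller-Hinton broth; 4-6 h cultures (~10⁸ CFU/mL) diluted to ~10⁶ CFU/mL and mixed 1:1 with twofold dilutions of water-dissolved compound (256 to 0.5 µg/mL). Incubated 16-20 h at 37 °C; MIC read visually. Each concentration run in duplicate, whole experiment repeated at least twice. MRSA, KPC and NDM-1 strains were clinical isolates.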

[2] = test system: Enterobacteriaceae; assay: Antibacterial activity against NDM-1-producing Enterobacteriaceae isolate N7 after 16 to 20 hrs by broth microdilution method; type: functional; outline: as §1
[3] = test system: Klebsiella pneumoniae; assay: Antibacterial activity against carbapenemase-producing Klebsiella pneumoniae isolate K4 after 16 to 20 hrs by broth microdilution method; type: functional; outline: as §1
[4] = test system: Klebsiella pneumoniae; assay: Antibacterial activity against carbapenemase-producing Klebsiella pneumoniae isolate K7 after 16 to 20 hrs by broth microdilution method; type: functional; outline: as §1
[5] = test system: Enterobacteriaceae; assay: Antibacterial activity against NDM-1-producing Enterobacteriaceae isolate N4 after 16 to 20 hrs by broth microdilution method; type: functional; outline: as §1
[6] = test system: Escherichia coli; assay: Induction of inner membrane permeabilization in Escherichia coli ATCC 25922 at 20 ug/ml measured every 2 mins for 12 mins by propidium iodide staining based fluorescence assay; type: functional, organism-based
Outline: (§2)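 Mid-log cells (~10^8 CFU/mL) pre-incubated with propidium iodide (10 µM, 50 µL), 30 min for S. aureus and 40 min for E. coli. Fluorescence (ex 535/em 617 nm) read for 8 min, then compound added to 20 µg/mL final and monitored every 2 min for 12 min. Water-treated control.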

[7] = test system: Salmonella enterica; assay: Antibacterial activity against Salmonella enterica after 16 to 20 hrs by broth microdilution method; type: functional; outline: as §1
[8] = test system: Staphylococcus aureus; assay: Antibacterial activity against Staphylococcus aureus ATCC 29213 after 16 to 20 hrs by broth microdilution method; type: functional
Outline: (§3)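 CLSI broth microdilution in cation-adjusted Mueller-Hinton broth. A 4-6 h culture was diluted to about 10⁶ CFU/mL and mixed 1:1 with twofold compound dilutions (256–0.5 µg/mL before mixing) prepared from aqueous stocks. Plates were incubated at 37 °C for 16-20 h. Each concentration was tested in duplicate, and the experiment was repeated at least twice.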

[9] = test system: Enterobacteriaceae; assay: Antibacterial activity against NDM-1-producing Enterobacteriaceae isolate N6 after 16 to 20 hrs by broth microdilution method; type: functional; outline: as §1
[10] = test system: Enterobacteriaceae; assay: Antibacterial activity against NDM-1-producing Enterobacteriaceae isolate N1 after 16 to 20 hrs by broth microdilution method; type: functional; outline: as §1
[11] = test system: Enterococcus faecalis; assay: Antibacterial activity against Enterococcus faecalis after 16 to 20 hrs by broth microdilution method; type: functional; outline: as §1
[12] = test system: Klebsiella pneumoniae; assay: Antibacterial activity against carbapenemase-producing Klebsiella pneumoniae isolate K5 after 16 to 20 hrs by broth microdilution method; type: functional; outline: as §1
[13] = test system: Staphylococcus aureus; assay: Induction of inner membrane permeabilization in Staphylococcus aureus ATCC 29213 at 20 ug/ml measured every 2 mins for 12 mins by propidium iodide staining based fluorescence assay; type: functional, organism-based; outline: as §2
[14] = test system: Enterobacteriaceae; assay: Antibacterial activity against NDM-1-producing Enterobacteriaceae after 16 to 20 hrs by broth microdilution method; type: functional; outline: as §1
[15] = test system: Escherichia coli; assay: Induction of cytoplasmic membrane depolarization in Escherichia coli ATCC 25922 at 20 ug/ml measured every 2 mins for 12 mins by diSC35 staining based fluorescence assay; type: functional, organism-based
Outline: (§4)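 Mid-log cells (4–6 h) pelleted, washed and resuspended (~10^8 CFU/mL) in PBS for S. aureus, or in 5 mM HEPES, 5 mM glucose and 100 mM KCl (1:1:1) for E. coli. Preloaded with diSC35 (10 µM, 50 µL), 30 min for S. aureus and 40 min plus EDTA (200 µM, 50 µL) for E. coli. Baseline read 8 min (ex 622/em 670 nm), then compound added to 20 µg/mL final and read every 2 min for 12 min. Water control.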

[16] = test system: Enterobacteriaceae; assay: Antibacterial activity against NDM-1-producing Enterobacteriaceae isolate N9 after 16 to 20 hrs by broth microdilution method; type: functional; outline: as §1
[17] = test system: Enterobacteriaceae; assay: Antibacterial activity against NDM-1-producing Enterobacteriaceae isolate N5 after 16 to 20 hrs by broth microdilution method; type: functional; outline: as §1
[18] = test system: Klebsiella pneumoniae; assay: Antibacterial activity against carbapenemase-producing Klebsiella pneumoniae isolate K1 after 16 to 20 hrs by broth microdilution method; type: functional; outline: as §1
[19] = test system: Staphylococcus aureus; assay: Antibacterial activity against methicillin-resistant Staphylococcus aureus isolate M5 after 16 to 20 hrs by broth microdilution method; type: functional; outline: as §3
[20] = test system: Klebsiella pneumoniae; assay: Antibacterial activity against carbapenemase-producing Klebsiella pneumoniae isolate K10 after 16 to 20 hrs by broth microdilution method; type: functional; outline: as §1
[21] = test system: Staphylococcus aureus; assay: Induction of cytoplasmic membrane depolarization in Staphylococcus aureus ATCC 29213 at 20 ug/ml measured every 2 mins for 12 mins by diSC35 staining based fluorescence assay; type: functional, organism-based; outline: as §4
[22] = test system: Klebsiella pneumoniae; assay: Antibacterial activity against carbapenemase-producing Klebsiella pneumoniae isolate K9 after 16 to 20 hrs by broth microdilution method; type: functional; outline: as §1
[23] = test system: Enterobacteriaceae; assay: Antibacterial activity against NDM-1-producing Enterobacteriaceae isolate N2 after 16 to 20 hrs by broth microdilution method; type: functional; outline: as §1
[24] = test system: Staphylococcus aureus; assay: Antibacterial activity against methicillin-resistant Staphylococcus aureus isolate M9 after 16 to 20 hrs by broth microdilution method; type: functional; outline: as §3
[25] = test system: Staphylococcus aureus; assay: Antibacterial activity against methicillin-resistant Staphylococcus aureus isolate M6 after 16 to 20 hrs by broth microdilution method; type: functional; outline: as §3
[26] = test system: Klebsiella pneumoniae; assay: Antibacterial activity against carbapenemase-producing Klebsiella pneumoniae isolate K6 after 16 to 20 hrs by broth microdilution method; type: functional; outline: as §1
[27] = Hemolytic activity in sheep RBC after 1 hr; type: ADME, cell-based, Ovis aries, Erythrocyte; conditions: sheep red blood cells (erythrocytes)
Outline: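 Sheep RBCs suspended at 5% in PBS; 150 µL added to 50 µL compound dilutions (5120 to 10 µg/mL series). Incubated 1 h at 37 °C, then centrifuged; supernatant absorbance read at 540 nm. Lysis (%) = (A−A0)/(Atotal−A0)×100, with untreated 5% RBC as A0 and 0.1% Triton X-100 as total.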

[28] = test system: Klebsiella pneumoniae; assay: Antibacterial activity against carbapenemase-producing Klebsiella pneumoniae isolate K3 after 16 to 20 hrs by broth microdilution method; type: functional; outline: as §1
[29] = test system: Enterobacteriaceae; assay: Antibacterial activity against NDM-1-producing Enterobacteriaceae isolate N10 after 16 to 20 hrs by broth microdilution method; type: functional; outline: as §1
[30] = test system: Staphylococcus aureus; assay: Antibacterial activity against methicillin-resistant Staphylococcus aureus isolate M7 after 16 to 20 hrs by broth microdilution method; type: functional; outline: as §3
[31] = test system: Staphylococcus aureus; assay: Antibacterial activity against methicillin-resistant Staphylococcus aureus isolate M8 after 16 to 20 hrs by broth microdilution method; type: functional; outline: as §3
[32] = test system: Staphylococcus aureus; assay: Antibacterial activity against methicillin-resistant Staphylococcus aureus isolate M10 after 16 to 20 hrs by broth microdilution method; type: functional; outline: as §3
[33] = test system: Staphylococcus aureus; assay: Antibacterial activity against methicillin-resistant Staphylococcus aureus isolate M2 after 16 to 20 hrs by broth microdilution method; type: functional; outline: as §3
[34] = test system: Staphylococcus aureus; assay: Antibacterial activity against methicillin-resistant Staphylococcus aureus isolate M3 after 16 to 20 hrs by broth microdilution method; type: functional; outline: as §3
[35] = test system: Staphylococcus aureus; assay: Antibacterial activity against methicillin-resistant Staphylococcus aureus isolate M4 after 16 to 20 hrs by broth microdilution method; type: functional; outline: as §3
[36] = test system: Klebsiella pneumoniae; assay: Antibacterial activity against carbapenemase-producing Klebsiella pneumoniae isolate K8 after 16 to 20 hrs by broth microdilution method; type: functional; outline: as §1
[37] = test system: Staphylococcus aureus; assay: Antibacterial activity against methicillin-resistant Staphylococcus aureus isolate M1 after 16 to 20 hrs by broth microdilution method; type: functional; outline: as §3
[38] = test system: Escherichia coli; assay: Induction of outer membrane permeabilization in Escherichia coli ATCC 25922 at 20 ug/ml measured every 2 mins for 12 mins by NPN staining based fluorescence assay; type: functional, organism-based
Outline: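 Mid-log E. coli (~10^8 CFU/mL) in black plates pre-incubated about 40 min with NPN (10 µM, 50 µL). Baseline read 8 min (ex 350/em 420 nm), then compound added to 20 µg/mL final and fluorescence followed every 2 min for 12 min. Water-treated control.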

[39] = test system: Enterobacteriaceae; assay: Antibacterial activity against NDM-1-producing Enterobacteriaceae isolate N8 after 16 to 20 hrs by broth microdilution method; type: functional; outline: as §1
[40] = test system: Enterobacteriaceae; assay: Antibacterial activity against NDM-1-producing Enterobacteriaceae isolate N3 after 16 to 20 hrs by broth microdilution method; type: functional; outline: as §1
[41] = test system: Klebsiella pneumoniae; assay: Antibacterial activity against carbapenemase-producing Klebsiella pneumoniae after 16 to 20 hrs by broth microdilution method; type: functional; outline: as §1
[42] = test system: Staphylococcus aureus; assay: Antibacterial activity against methicillin-resistant Staphylococcus aureus after 16 to 20 hrs by broth microdilution method; type: functional; outline: as §3
[43] = test system: Klebsiella pneumoniae; assay: Antibacterial activity against carbapenemase-producing Klebsiella pneumoniae isolate K2 after 16 to 20 hrs by broth microdilution method; type: functional; outline: as §1

CCCCCCCCN(CCCCCCCC)C(=O)[C@H](C)N.Cl
32 µg/mL: MIC [3] | MIC [4] | MIC [7] | MIC [12] | MIC [26]
16 µg/mL: MIC [18] | MIC [20] | MIC [22] | MIC [28] | MIC [36] | MIC [41] | MIC [43]
active: Activity [6] | Activity [13] | Activity [15] | Activity [21] | Activity [38]
4 µg/mL: MIC [1] | MIC [8] | MIC [19] | MIC [24] | MIC [25] | MIC [30] | MIC [31] | MIC [32] | MIC [33] | MIC [34] | MIC [35] | MIC [37] | MIC [42]
306 µg/mL: HC50 at 1 h [27]
8 µg/mL: MIC [11]
64 µg/mL: MIC [2] | MIC [5] | MIC [9] | MIC [10] | MIC [14] | MIC [16] | MIC [17] | MIC [23] | MIC [29] | MIC [39] | MIC [40]
